Values after ≈ are worked out from the molar mass of the structure shown.
Key:
Staphylococcus aureus [1] = assay: Antibacterial activity against Staphylococcus aureus SG 511 after 24 hrs by micro-broth dilution method; format: functional; details: SG 511, 24 h
Procedure, shortened: (§1)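 Microbroth dilution per NCCLS guidelines. Bacteria grown overnight at 37 °C in Mueller–Hinton broth. Compound solution serially diluted twofold in MHB, then wells inoculated to a final 5×10⁵ CFU/mL. Incubated 24 h at 37 °C. MIC (µg/mL) read on an automatic plate reader as the lowest dilution allowing no visible growth.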

Staphylococcus aureus [2] = assay: Antibacterial activity against methicillin-resistant Staphylococcus aureus 994/93 after 24 hrs by micro-broth dilution method; format: functional
Procedure, shortened: (§2)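 Broth microdilution per NCCLS in Mueller–Hinton broth. Overnight cultures grown at 37 °C. Compound serially diluted twofold, then wells inoculated to a final 5×10⁵ CFU/mL. Plates held at 37 °C for 24 h. MIC (µg/mL) read on an automatic plate reader as the lowest dilution with no visible growth.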

Staphylococcus aureus [3] = assay: Antibacterial activity against methicillin-resistant Staphylococcus aureus 134/94 after 24 hrs by microbroth dilution method; format: functional; procedure, shortened: as §2
Micrococcus luteus = assay: Antibacterial activity against Micrococcus luteus ATCC 10240 after 24 hrs by microbroth dilution method; format: functional; details: ATCC 10240, 24 h; procedure, shortened: as §1
Enterococcus faecalis = assay: Antibacterial activity against Enterococcus faecalis 1528 after 24 hrs by micro-broth dilution method; format: functional; procedure, shortened: as §1
[4] = tested on: Mycolicibacterium smegmatis; assay: Antimicrobial activity against Mycobacterium smegmatis SG 987 after 24 hrs by micro-broth dilution method; format: functional; procedure, shortened: as §1
Mycolicibacterium aurum = assay: Antimicrobial activity against Mycobacterium aurum SB 66 after 24 hrs by micro-broth dilution method; format: functional; procedure, shortened: as §1
Mycolicibacterium vaccae = assay: Antimicrobial activity against Mycobacterium vaccae 10670 after 24 hrs by micro-broth dilution method; format: functional; procedure, shortened: as §1
[5] = tested on: Mycolicibacterium fortuitum; assay: Antimicrobial activity against Mycobacterium fortuitum Borstel after 24 hrs by microbroth dilution method; format: functional; procedure, shortened: as §1
[6] = tested on: Mycobacterium tuberculosis; assay: Antimicrobial activity against Mycobacterium tuberculosis My 331/88 after 14 days; format: functional; details: 336 h
[7] = tested on: Mycobacterium tuberculosis; assay: Antimicrobial activity against Mycobacterium tuberculosis My 331/88 after 21 days; format: functional; details: 504 h
Mycobacterium avium [8] = assay: Antimicrobial activity against Mycobacterium avium My 330/88 after 14 days; format: functional; details: 336 h
Mycobacterium avium [9] = assay: Antimicrobial activity against Mycobacterium avium My 330/88 after 21 days; format: functional; details: 504 h
Mycobacterium kansasii [10] = assay: Antimicrobial activity against Mycobacterium kansasii My 235/80 after 7 days; format: functional; details: 168 h
Procedure, shortened: (§3)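 Run in Šula semisynthetic liquid medium containing bovine serum. Compounds added as DMSO solutions at final concentrations of […]. Each strain was also inoculated onto Löwenstein–Jensen medium to control inoculum sterility and growth.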

Mycobacterium kansasii [11] = assay: Antimicrobial activity against Mycobacterium kansasii My 235/80 after 14 days; format: functional; details: 336 h; procedure, shortened: as §3
Mycobacterium kansasii [12] = assay: Antimicrobial activity against Mycobacterium kansasii My 235/80 after 21 days; format: functional; details: 504 h; procedure, shortened: as §3
Mycobacterium kansasii [13] = assay: Antimicrobial activity against Mycobacterium kansasii My 6509/96 after 7 days; format: functional; details: 168 h; procedure, shortened: as §3
Mycobacterium kansasii [14] = assay: Antimicrobial activity against Mycobacterium kansasii My 6509/96 after 14 days; format: functional; details: 336 h; procedure, shortened: as §3
Mycobacterium kansasii [15] = assay: Antimicrobial activity against Mycobacterium kansasii My 6509/96 after 21 days; format: functional; details: 504 h; procedure, shortened: as §3
L929 = assay: Antiproliferative activity against mouse L929 cells after 72 hrs; format: functional; details: L929, 72 h
Procedure, shortened: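 About 10,000 adherent cells per well in RPMI 1640 with 10% heat-inactivated FBS and penicillin/streptomycin, without HEPES. Exposed to 10 concentrations for 72 h at 37 °C in humidified 5% CO₂. Monolayers fixed with glutaraldehyde, stained 15 min with 0.05% methylene blue, and eluted with 0.33 N HCl; OD read at 630 nm. GI50 derived from dose–response curves relative to control.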

K562 = assay: Antiproliferative activity against human K562 cells after 72 hrs; format: functional; details: K562, 72 h
Procedure, shortened: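 About 10,000 suspension cells per well in RPMI 1640 with 10% heat-inactivated FBS and penicillin/streptomycin, without HEPES. Exposed to 10 concentrations for 72 h at 37 °C in humidified 5% CO₂. Wells diluted 1:50 in CASYTON and counted electronically, each result the mean of three successive counts. GI50 is where the concentration–response curve crosses 50% of control cell count.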

HeLa = assay: Cytotoxicity against human HeLa cells after 72 hrs; format: functional; details: for CC50: Homo sapiens, HeLa, 72 h
Procedure, shortened: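 About 10,000 cells per well in RPMI 1640 were preincubated 48 h without compound. The 10 test concentrations were then applied onto the monolayers and incubated 72 h at 37 °C in humidified 5% CO₂. Monolayers fixed with glutaraldehyde, stained with 0.05% methylene blue, and eluted with 0.33 N HCl; optical density measured at 630 nm.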

Candida albicans [16] = assay: Antifungal activity against Candida albicans ATCC 44859 after 24 hrs; format: functional; details: ATCC 44859, 24 h
Procedure, shortened: (§4)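 Modified NCCLS M27-A broth microdilution with clinical isolates subcultured on Sabouraud dextrose agar. Suspensions diluted 1:50 in RPMI 1640 to give a final inoculum of 0.5–2.5×10³ CFU/mL for yeasts or 0.5–5×10⁴ CFU/mL for molds. The RPMI had L-glutamine, no bicarbonate, and 0.165 M MOPS to pH 7.0. Twofold dilutions from 250 to 0.49. Plates held at 35 °C, humid, without agitation. MIC is the lowest concentration giving ≥80% inhibition versus drug-free control, read at 24 and 48 h.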

Candida albicans [17] = assay: Antifungal activity against Candida albicans ATCC 44859 after 48 hrs; format: functional; details: ATCC 44859, 48 h; procedure, shortened: as §4
Candida tropicalis [18] = assay: Antifungal activity against Candida tropicalis 156 after 24 hrs; format: functional; procedure, shortened: as §4
Candida tropicalis [19] = assay: Antifungal activity against Candida tropicalis 156 after 48 hrs; format: functional; procedure, shortened: as §4
Pichia kudriavzevii [20] = assay: Antifungal activity against Candida krusei E28 after 24 hrs; format: functional; procedure, shortened: as §4
Pichia kudriavzevii [21] = assay: Antifungal activity against Candida krusei E28 after 48 hrs; format: functional; procedure, shortened: as §4
Nakaseomyces glabratus [22] = assay: Antifungal activity against Candida glabrata 20/I after 24 hrs; format: functional; procedure, shortened: as §4
Nakaseomyces glabratus [23] = assay: Antifungal activity against Candida glabrata 20/I after 48 hrs; format: functional; procedure, shortened: as §4
Trichosporon beigelii [24] = assay: Antifungal activity against Trichosporon beigelii 1188 after 24 hrs; format: functional; procedure, shortened: as §4
Trichosporon beigelii [25] = assay: Antifungal activity against Trichosporon beigelii 1188 after 48 hrs; format: functional; procedure, shortened: as §4
Aspergillus fumigatus [26] = assay: Antifungal activity against Aspergillus fumigatus 231 after 24 hrs; format: functional; procedure, shortened: as §4
Aspergillus fumigatus [27] = assay: Antifungal activity against Aspergillus fumigatus 231 after 48 hrs; format: functional; procedure, shortened: as §4
Lichtheimia corymbifera [28] = assay: Antifungal activity against Absidia corymbifera 272 after 24 hrs; format: functional; procedure, shortened: as §4
Lichtheimia corymbifera [29] = assay: Antifungal activity against Absidia corymbifera 272 after 48 hrs; format: functional; procedure, shortened: as §4
Trichophyton benhamiae [30] = assay: Antifungal activity against Trichophyton mentagrophytes 445 after 72 hrs; format: functional, Arthroderma benhamiae
Procedure, shortened: (§5)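 Same modified M27-A microdilution with the mold inoculum of 0.5–5×10⁴ CFU/mL. Medium was RPMI 1640 with L-glutamine, no bicarbonate, and 0.165 M MOPS at pH 7.0. Twofold dilutions from 250 to 0.49. Incubated at 35 °C in a humid atmosphere.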

Trichophyton benhamiae [31] = assay: Antifungal activity against Trichophyton mentagrophytes 445 after 120 hrs; format: functional, Arthroderma benhamiae; procedure, shortened: as §5

SMILES	MIC [6]	MIC [7]	MIC (Mycobacterium avium [8])	MIC (Mycobacterium avium [9])	MIC (Mycobacterium kansasii [10])	MIC (Mycobacterium kansasii [11])	MIC (Mycobacterium kansasii [12])	MIC (Mycobacterium kansasii [13])	MIC (Mycobacterium kansasii [14])	MIC (Mycobacterium kansasii [15])	GI50 (L929)	GI50 (K562)	CC10 (HeLa)	CC50 (HeLa)	also measured
Clc1ccc(CSc2ccncc2)cc1	32 µM (≈ 7.54 µg/mL)	62.5 µM (≈ 14.7 µg/mL)	62.5 µM (≈ 14.7 µg/mL)	62.5 µM (≈ 14.7 µg/mL)	32 µM (≈ 7.54 µg/mL)	62.5 µM (≈ 14.7 µg/mL)	62.5 µM (≈ 14.7 µg/mL)	32 µM (≈ 7.54 µg/mL)	62.5 µM (≈ 14.7 µg/mL)	62.5 µM (≈ 14.7 µg/mL)	21.2 µg/mL (≈ 89.9 µM)	19.8 µg/mL (≈ 84 µM)	8.6 µg/mL (≈ 36.5 µM)	16.3 µg/mL (≈ 69.1 µM)	MIC (Staphylococcus aureus [1]): 50 µg/mL (≈ 212 µM); MIC (Staphylococcus aureus [2]): 100 µg/mL (≈ 424 µM); MIC (Staphylococcus aureus [3]): > 100 µg/mL; MIC (Micrococcus luteus): 50 µg/mL (≈ 212 µM); MIC (Enterococcus faecalis): 100 µg/mL (≈ 424 µM); MIC [4]: 25 µg/mL (≈ 106 µM); MIC (Mycolicibacterium aurum): 12.5 µg/mL (≈ 53 µM); MIC (Mycolicibacterium vaccae): 25 µg/mL (≈ 106 µM); MIC [5]: 12.5 µg/mL (≈ 53 µM)
Clc1ccc(-n2nnnc2SCc2ccccc2)cc1Cl	16 µM (≈ 5.4 µg/mL)	32 µM (≈ 10.8 µg/mL)	62.5 µM (≈ 21.1 µg/mL)	125 µM (≈ 42.2 µg/mL)	8 µM (≈ 2.7 µg/mL)	16 µM (≈ 5.4 µg/mL)	32 µM (≈ 10.8 µg/mL)	16 µM (≈ 5.4 µg/mL)	32 µM (≈ 10.8 µg/mL)	62.5 µM (≈ 21.1 µg/mL)	19.1 µg/mL (≈ 56.6 µM)	> 50 µg/mL	9.9 µg/mL (≈ 29.4 µM)	48.6 µg/mL (≈ 144 µM)	MIC (Candida albicans [16]): > 250 µM; MIC (Candida albicans [17]): > 250 µM; MIC (Candida tropicalis [18]): > 250 µM; MIC (Candida tropicalis [19]): > 250 µM; MIC (Pichia kudriavzevii [20]): > 250 µM; MIC (Pichia kudriavzevii [21]): > 250 µM; MIC (Nakaseomyces glabratus [22]): > 250 µM; MIC (Nakaseomyces glabratus [23]): > 250 µM; MIC (Trichosporon beigelii [24]): > 250 µM; MIC (Trichosporon beigelii [25]): > 250 µM; MIC (Aspergillus fumigatus [26]): 250 µM (≈ 84.3 µg/mL); MIC (Aspergillus fumigatus [27]): > 250 µM; MIC (Lichtheimia corymbifera [28]): > 250 µM; MIC (Lichtheimia corymbifera [29]): > 250 µM; MIC (Trichophyton benhamiae [30]): 125 µM (≈ 42.2 µg/mL); MIC (Trichophyton benhamiae [31]): 125 µM (≈ 42.2 µg/mL)
